According to ChEMBL document CHEMBL1124581, “Synthesis and hypolipidemic and antidiabetogenic activities of beta,beta,beta',beta'-tetrasubstituted, long-chain dioic acids” (J Med Chem, 1989):

What was measured:
[1] = target: Peroxisomal bifunctional enzyme (Rattus norvegicus) (UniProt P07896); assay: Percent of liver peroxisomal enoyl-CoA hydratase activity in rats
[2] = tested on: Rattus norvegicus; assay: In vivo lipid synthesis as percent of nontreated control by incorporation of 3H20 into 3-beta-hydroxysterols in rat, at 0.1%(w/w) in diet for three days
[3] = organism: Rattus norvegicus; assay: Percent of hypolipidemic activity in rats by evaluating the plasma cholesterol level at 0.1%(w/w) in diet for three days; assay type: functional
Procedure, shortened: (§1)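 Rats treated 3 days with 0.1% (w/w) analogue in diet. Plasma triacylglycerols and cholesterol (mg %) compared with untreated rats (mean ± SD, n = 3).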

[4] = tested on: Rattus norvegicus; assay: In vivo percent inhibition of lipid synthesis, by incorporation of 3H20 into liver saponified fatty acids in rat, at 0.1%(w/w) in diet for three days; assay type: functional; details: values are per cent of control
Procedure, shortened: (§2)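 Rats fed for 3 consecutive days a carbohydrate-rich fat-free diet containing analogue (0.1% w/w for core-substituted series; 0.25% w/w for chain-length homologues). 10 mCi 3H2O given ip; liver taken 1 h later. 3H2O incorporation into liver saponified fatty acids and 3-β-hydroxysterols is expressed as % of untreated rats (untreated n = 3 or 4, mean ± SD).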

[5] = organism: Rattus norvegicus; assay: Percent of hypolipidemic activity in rats by evaluating the plasma triacylglycerol level at 0.1%(w/w) in diet for three days; assay type: functional
Procedure, shortened: as §1

[6] = organism: Rattus norvegicus; assay: Inhibition of lipid synthesis, by incorporation of 3H20 into 3-beta-hydroxysterols in cultured rat hepatocytes; assay type: functional; details: Hepatocyte, read-out: I50
Procedure, shortened: (§3)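 Cultured rat hepatocytes incubated with varying concentrations of homologue. 3H2O incorporation into saponified fatty acids and 3-β-hydroxysterols measured. I50 = concentration (mM) giving 50% inhibition.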

[7] = organism: Rattus norvegicus; assay: Percent inhibition of lipid synthesis by incorporation of 3H20 into saponified fatty acids in rat; assay type: functional; design: concentration or dose not given beside the values
Procedure, shortened: as §2

[8] = target: Peroxisomal bifunctional enzyme (Rattus norvegicus) (UniProt P07896); assay: Liver peroxisomal enoyl-CoA hydratase activity in rats
[9] = target: T1, ATP-citrate synthase (Rattus norvegicus, UniProt P16638); assay: Inhibition against ATP-citrate lyase in rat liver; assay type: tissue-based
T1 sequence (P16638 whole entry): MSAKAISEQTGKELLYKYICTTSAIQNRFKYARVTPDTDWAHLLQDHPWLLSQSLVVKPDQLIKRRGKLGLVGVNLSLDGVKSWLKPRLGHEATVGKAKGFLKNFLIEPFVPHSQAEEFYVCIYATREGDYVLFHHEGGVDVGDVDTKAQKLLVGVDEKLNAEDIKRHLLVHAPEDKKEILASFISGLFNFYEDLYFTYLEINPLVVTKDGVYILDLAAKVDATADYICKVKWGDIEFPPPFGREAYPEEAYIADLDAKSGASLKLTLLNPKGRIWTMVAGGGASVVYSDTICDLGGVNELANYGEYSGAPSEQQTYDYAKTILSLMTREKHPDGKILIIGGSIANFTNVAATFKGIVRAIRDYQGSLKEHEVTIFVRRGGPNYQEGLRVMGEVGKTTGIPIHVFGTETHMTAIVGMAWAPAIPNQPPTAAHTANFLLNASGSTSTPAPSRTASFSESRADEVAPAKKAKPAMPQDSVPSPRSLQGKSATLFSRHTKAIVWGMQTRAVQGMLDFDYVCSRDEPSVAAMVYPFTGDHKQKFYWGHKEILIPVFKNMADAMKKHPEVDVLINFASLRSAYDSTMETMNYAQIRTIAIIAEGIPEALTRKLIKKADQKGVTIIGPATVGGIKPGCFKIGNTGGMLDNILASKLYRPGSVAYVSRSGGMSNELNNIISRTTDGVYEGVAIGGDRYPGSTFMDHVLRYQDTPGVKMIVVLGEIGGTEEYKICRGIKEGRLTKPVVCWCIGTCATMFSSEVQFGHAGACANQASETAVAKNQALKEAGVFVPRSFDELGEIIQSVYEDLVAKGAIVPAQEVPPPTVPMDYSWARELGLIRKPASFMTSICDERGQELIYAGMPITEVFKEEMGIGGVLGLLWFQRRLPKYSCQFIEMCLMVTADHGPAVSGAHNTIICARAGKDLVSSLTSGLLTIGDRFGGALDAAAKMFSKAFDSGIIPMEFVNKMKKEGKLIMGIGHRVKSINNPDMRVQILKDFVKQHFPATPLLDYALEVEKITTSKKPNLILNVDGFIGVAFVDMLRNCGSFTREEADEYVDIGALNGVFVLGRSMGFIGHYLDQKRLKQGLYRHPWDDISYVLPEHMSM
Procedure, shortened: (§4)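 Liver citrate lyase activity measured across varying concentrations of homologue. Ki (mM) determined from a Dixon plot.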

[10] = organism: Rattus norvegicus; assay: Inhibition of lipid synthesis, by incorporation of 3H20 into saponified fatty acids in cultured rat hepatocytes; assay type: functional; details: Hepatocyte, read-out: I50
Procedure, shortened: as §3

[11] = target: T1, ATP-citrate synthase; assay: Inhibition against ATP-citrate lyase in liver; assay type: tissue-based
Procedure, shortened: as §4

[12] = tested on: Rattus norvegicus; assay: Hypolipidemic activity in rats by evaluating the plasma cholesterol level at a dose of 10 mg/kg for seven days; assay type: functional
Procedure, shortened: (§5)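 Male Lewis rats, 150–180 g, fed standard chow ad libitum. Compound given orally as a suspension in 1% aqueous tylose; controls received vehicle. Blood taken from the retrobulbar venous plexus 3 h after dosing. Plasma cholesterol and triacylglycerols measured spectrophotometrically with enzymatic kits.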

[13] = tested on: Rattus norvegicus; assay: Hypolipidemic activity in rats by evaluating the plasma triacylglycerol level at a dose of 10 mg/kg for seven days; assay type: functional
Procedure, shortened: as §5

[14] = target: T1, ATP-citrate synthase; assay: Inhibition against ATP-citrate lyase in rat liver.
Procedure, shortened: as §4

[15] = target: T1, ATP-citrate synthase; assay: Inhibition against ATP-citrate lyase in liver.; assay type: tissue-based
Procedure, shortened: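 Liver ATP-citrate lyase activity was followed across varying inhibitor concentrations, and Ki was derived from a Dixon plot. The methods otherwise refer to an earlier report.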

[16] = organism: Rattus norvegicus; assay: Hypolipidemic activity in rats by evaluating the plasma cholesterol level at 0.1%(w/w) in diet for three days
[17] = organism: Rattus norvegicus; assay: Hypolipidemic activity in rats by evaluating the plasma cholesterol level at 0.30 dose (% w/w) in diet; assay type: functional
Procedure, shortened: (§6)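 Hebrew University strain rats, 140–160 g, starved 48 h, then pair-refed for 3 consecutive nights a 15-g meal of high-carbohydrate fat-free powdered diet, with or without analogue mixed into the diet at the stated % (w/w). The morning after the last meal, 10 mCi 3H2O in saline given ip; rats killed 1 h later. Readouts: liver lipid 3H2O incorporation, plasma lipids, peroxisomal enoyl-CoA hydratase, CN-insensitive palmitoyl-CoA oxidation. Mean ± SD, n = 4.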

[18] = target: Enoyl-CoA hydratase (Rattus norvegicus) (UniProt P07896); assay: Liver peroxisomal palmitoyl-CoA oxidation activity in rats, at 0.00(w/w) in diet
Chain of Enoyl-CoA hydratase (Rattus norvegicus) (P07896 whole entry): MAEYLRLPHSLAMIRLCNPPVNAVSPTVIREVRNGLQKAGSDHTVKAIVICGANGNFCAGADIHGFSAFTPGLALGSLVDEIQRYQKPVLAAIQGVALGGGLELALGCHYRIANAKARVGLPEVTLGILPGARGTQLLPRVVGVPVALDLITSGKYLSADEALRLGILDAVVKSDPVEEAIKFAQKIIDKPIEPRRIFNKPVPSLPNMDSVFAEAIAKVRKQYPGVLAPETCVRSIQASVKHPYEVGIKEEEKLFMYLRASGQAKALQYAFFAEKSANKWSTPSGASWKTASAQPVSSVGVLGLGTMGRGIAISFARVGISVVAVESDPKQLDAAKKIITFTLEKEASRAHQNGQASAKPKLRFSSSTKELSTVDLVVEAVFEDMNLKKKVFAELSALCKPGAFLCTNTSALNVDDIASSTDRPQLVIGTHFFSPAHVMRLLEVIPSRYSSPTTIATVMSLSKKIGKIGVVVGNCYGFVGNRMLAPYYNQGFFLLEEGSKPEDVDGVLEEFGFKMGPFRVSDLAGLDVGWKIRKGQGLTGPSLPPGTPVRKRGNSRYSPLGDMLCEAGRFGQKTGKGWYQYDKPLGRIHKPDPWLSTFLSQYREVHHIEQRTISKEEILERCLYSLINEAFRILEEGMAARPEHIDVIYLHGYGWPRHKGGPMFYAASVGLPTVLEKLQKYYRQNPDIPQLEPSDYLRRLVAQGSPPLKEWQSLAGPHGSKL
Procedure, shortened: as §6

[19] = target: Enoyl-CoA hydratase (Rattus norvegicus) (UniProt P07896); assay: Liver peroxisomal palmitoyl-CoA oxidation activity in rats, at 0.15(w/w) in diet
Procedure, shortened: as §6

[20] = organism: Rattus norvegicus; assay: Hypolipidemic activity in rats by evaluating the plasma triacylglycerol level at 0.00 (% w/w)in diet; assay type: functional
Procedure, shortened: as §6

[21] = organism: Rattus norvegicus; assay: Inhibition of lipid synthesis, evaluated by incorporation of 3H20 at 0.00(w/w) into liver saponified fatty acids in rat; assay type: functional
[22] = organism: Rattus norvegicus; assay: Hypolipidemic activity in rats by evaluating the plasma cholesterol level at 0.15 dose (% w/w) in diet; assay type: functional
Procedure, shortened: as §6

[23] = organism: Rattus norvegicus; assay: Hypolipidemic activity in rats by evaluating the plasma triacylglycerol level at 0.15 (% w/w)in diet; assay type: functional
Procedure, shortened: as §6

[24] = organism: Rattus norvegicus; assay: Hypolipidemic activity in rats by evaluating the plasma triacylglycerol level at 0.30 (% w/w)in diet; assay type: functional
Procedure, shortened: as §6

[25] = organism: Rattus norvegicus; assay: Inhibition of lipid synthesis, evaluated by incorporation of 3H20 at 0.30(w/w) into liver cholesterol in rat; assay type: functional
[26] = organism: Rattus norvegicus; assay: Hypolipidemic activity in rats by evaluating the plasma cholesterol level at 0.00 dose (% w/w) in diet; assay type: functional
Procedure, shortened: as §6

[27] = organism: Rattus norvegicus; assay: Inhibition of lipid synthesis, evaluated by incorporation of 3H20 at 0.15(w/w) into liver cholesterol in rat; assay type: functional
[28] = organism: Rattus norvegicus; assay: Inhibition of lipid synthesis, evaluated by incorporation of 3H20 at 0.30(w/w) into liver saponified fatty acids in rat; assay type: functional
[29] = organism: Rattus norvegicus; assay: Inhibition of lipid synthesis, evaluated by incorporation of 3H20 at 0.00(w/w) into liver cholesterol in rat; assay type: functional
[30] = target: Enoyl-CoA hydratase (Rattus norvegicus) (UniProt P07896); assay: Liver peroxisomal palmitoyl-CoA oxidation activity in rats, at 0.30(w/w) in diet
Procedure, shortened: as §6

[31] = target: Enoyl-CoA hydratase (Rattus norvegicus) (UniProt P07896); assay: Liver peroxisomal enoyl-CoA hydratase activity in rats, at 0.00(w/w) in diet
Procedure, shortened: as §6

Chain of Peroxisomal bifunctional enzyme (Rattus norvegicus) (P07896 whole entry, looked up): as the sequence (P07896 whole entry) above

Activity (uM min-1 mg-1) [1] | Activity (uM min-1 mg-1) [8] | SMILES | Incorporation [2] | residual activity [4] | Activity [5] | IC50 [6] | Fatty acid synthesis (% of untreated control) [7] | IC50 [10] | Activity (mg) [12] | Hypolipidemic activity [13] | further results
4.5 |  | CC(C)(C/C=C\c1ccc(/C=C\CC(C)(C)CC(=O)O)cc1)CC(=O)O | 97% | 72% | 98% |  |  |  |  |  | Activity [3]: 47%
18.6 |  | CC(C)(C/C=C/c1ccc(/C=C/CC(C)(C)CC(=O)O)cc1)CC(=O)O | 57% | 57% | 41% |  |  |  |  |  | Activity [3]: 28%
 | 7.5 | CC(C)(CCCCCCC(C)(C)CC(=O)O)CC(=O)O |  |  |  | 200 µM | 80% | 300 µM |  |  | Ki [9]: 310 µM
10.5 |  | CC(C)(C/C=C\c1ccc(/C=C/CC(C)(C)CC(=O)O)cc1)CC(=O)O | 37% | 50% | 25% |  |  |  |  |  | Activity [3]: 37%
12 |  | CC(C)(CCCc1ccc(CCCC(C)(C)CC(=O)O)cc1)CC(=O)O | 65% | 63% | 84% |  |  |  |  |  | Activity [3]: 36%
 | 16.3 | CC(C)(CCCCCCCCC(C)(C)CC(=O)O)CC(=O)O |  |  |  | 100 µM | 66% | 100 µM | 70% | 126% | Ki [14]: 56 µM
10.7 | 31 | CC(C)(CCCCCCCCCCC(C)(C)CC(=O)O)CC(=O)O | 40% | 48% | 49% | 80 µM | 29% | 80 µM | 58% | 111% | Ki [15]: 16 µM; Plasma cholesterol [16]: 32 mg %
14 |  | CC(C)(CCCC1CCC(CCCC(C)(C)CC(=O)O)CC1)CC(=O)O (stereo not given) | 71% | 79% | 63% |  |  |  |  |  | Plasma cholesterol [16]: 42 mg %

The remaining lines, values behind:

SMILES | Activity (uM min-1 mg-1) [1] | Activity (uM min-1 mg-1) [8] | Incorporation [2] | residual activity [4] | Activity [5] | IC50 [6] | Fatty acid synthesis (% of untreated control) [7] | IC50 [10] | Activity (mg) [12] | Hypolipidemic activity [13] | further results
CC(C)(CCCCCCCCCCCCCCCCC(C)(C)CC(=O)O)CC(=O)O |  | 3.5 |  |  |  | 400 µM | 158% | 400 µM |  |  | Ki [11]: 320 µM
CC(C)(CCCCCCCCCC(C)(C)CC(=O)O)CC(=O)O |  |  |  |  |  |  |  |  | 72% | 112% | 
CC(C)(CCCCCCCCCCCC(C)(C)CC(=O)O)CC(=O)O |  |  |  |  |  |  |  |  | 73% | 113% | 
CC(C)(CCCCCCCCCCCCCCC(C)(C)CC(=O)O)CC(=O)O |  | 5 |  |  |  | 300 µM | 113% | 300 µM |  |  | Ki [11]: 260 µM
O=C(O)CC(CCCCCCCCCCC(CC(=O)O)(c1ccccc1)c1ccccc1)(c1ccccc1)c1ccccc1 |  |  |  |  |  |  |  |  |  |  | Activity (mg) [17]: 58%; Activity (nmol/mg.of protein. min) (nmol/mg protein/min) [18]: 4.8; Activity (nmol/mg.of protein. min) (nmol/mg protein/min) [19]: 4.4; Activity (mg) [20]: 131%; Activity (umol/g.of liver 75.min) [21]: 118 µmol/g liver/75 min; Activity (mg) [22]: 70%; Activity (mg) [23]: 127%; Activity (mg) [24]: 101%; Activity (umol/g.of liver 75.min) [25]: 3.4 µmol/g liver/75 min; Activity (mg) [26]: 70.5%; Activity (umol/g.of liver 75.min) [27]: 4.3 µmol/g liver/75 min; Activity (umol/g.of liver 75.min) [28]: 123 µmol/g liver/75 min; Activity (umol/g.of liver 75.min) [29]: 3.9 µmol/g liver/75 min; Activity (nmol/mg.of protein. min) (nmol/mg protein/min) [30]: 7.2; Activity (umol/mg.of protein. min) (µmol/mg protein/min) [31]: 0.45
CC(C)(CCCCCCCCCCCCC(C)(C)CC(=O)O)CC(=O)O |  | 17.5 |  |  |  | 150 µM | 48% | 150 µM | 73% | 130% | Ki [11]: 46 µM
